{
  "source": "paper PMC6287896",
  "about": "(Anti-Cancer Drugs, 2018)",
  "key": {"[1]": {"system": "PC-3 cells", "experiment": "WST-1 assay for cell viability and cytotoxicity", "assay_type": "cell-based, human", "conditions": "23.4 mmol/l, 4 day incubation, read up to 8 h, P≤0.01"}, "[2]": {"experiment": "Plasma pharmacokinetics and bioavailability after intravenous and oral dosing", "assay_type": "in vivo", "conditions": "mouse, other: oral gavage and intravenous bolus", "summary_of_the_method": "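Mice were dosed by intravenous bolus or oral gavage, with plasma sampled over 24 h and one sacrifice per time point. Plasma was protein-precipitated with acetonitrile/methanol, evaporated and reconstituted in 0.1% acetic acid. Quantitation was by C18 UHPLC–tandem MS with heated ESI and positive-mode SRM (240.100→110.054), against spiked mouse plasma calibrants. Half-life was taken from concentration–time profiles.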"}, "[3]": {"system": "DU-145 prostate carcinoma cells", "experiment": "DU-145 xenografts in athymic nude mice", "assay_type": "in vivo, mouse", "conditions": "30 days"}, "[4]": {"experiment": "Acute toxicity, oral up and down procedure", "assay_type": "in vivo, mouse", "conditions": "2000 mg/kg, monitored 48 h, repeated twice on other animals"}, "[5]": {"experiment": "Dose-response: serum markers of organ function", "assay_type": "in vivo, mouse", "summary_of_the_method": "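Mice were dosed intravenously with vehicle or 50, 100 or 200 mg/kg test compound (six per group). They were euthanised by CO2 with cervical dislocation at 6 or 18 h, and blood and tissue were collected. Serum AST, GGT, CRP and troponin I were measured by colorimetric assays to assess liver, kidney and heart function. Tissues were examined for gross pathology.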"}, "[6]": {"system": "DU-145 cells", "experiment": "WST-1 assay for cell viability and cytotoxicity", "assay_type": "cell-based, human", "conditions": "23.4 mmol/l, 4 day incubation, read up to 8 h, P≤0.01"}, "[7]": {"experiment": "Tissue levels", "assay_type": "in vivo", "conditions": "mouse heart, liver, kidney, brain; up to 24 h; i.v. and oral", "summary_of_the_method": "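After intravenous or oral dosing, liver, kidney, heart and brain were collected at sacrifice. Tissue was homogenised in ice-cold 0.1% acetic acid (10 ml/g) and centrifuged. Acetonitrile/methanol was added to the supernatant, followed by vortexing, centrifugation, evaporation and reconstitution in 0.1% acetic acid. Samples were quantified by LC–MS/MS (SRM 240.100→110.054) against spiked blank-tissue calibrants.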"}, "[8]": {"experiment": "Plasma stability", "assay_type": "in vitro ADME", "conditions": "over 2 h", "summary_of_the_method": "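Human plasma was spiked with test compound and incubated separately at 25 and 37°C. Drug levels were measured over 120 min.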"}, "[9]": {"conditions": "intravenous 50, 100 or 200 mg/kg, 6 or 18 h"}},
  "data": [
    {"smiles": "C[C@@H]1C[C@@H](n2cnc(C(N)=O)c2N)[C@H](O)[C@H]1O", "note": "[ICA-1s, 5-amino-1-((1R,2S,3S,4R)-2,3-dihydroxy-4-methylcyclopentyl)-1H-imidazole-4-carboxamide]", "values": [
      {"measurement": "in-vitro cytotoxicity (WST-1, absorbance at 450 nm)", "setting": "[1]", "result": "significant cytotoxicity"},
      {"measurement": "half-life", "setting": "[2]", "result": 5.7, "unit": "h"},
      {"measurement": "average tumor size of treated xenografts", "setting": "[3]; 100 mg/kg subcutaneous daily, untreated 156.4 mm^2", "result": 76.8, "unit": "mm^2"},
      {"measurement": "tumor growth rate relative to untreated tumors", "setting": "[3]; DU-145 xenografts, treated vs untreated", "result": "almost half the rate"},
      {"measurement": "acute toxicity outcome at highest dose of the UDP", "setting": "[4]", "result": "survived with no observable adverse reaction"},
      {"measurement": "serum CRP versus control", "setting": "[5]; intravenous 200 mg/kg, 6 h after treatment, P=0.033", "result": "significant rise"},
      {"measurement": "serum AST versus control", "setting": "[5]; [9]", "result": "no significant difference"},
      {"measurement": "serum GGT versus control", "setting": "[5]; [9]", "result": "no significant difference"},
      {"measurement": "serum troponin I versus control", "setting": "[5]; [9]", "result": "no significant difference"},
      {"measurement": "serum CRP versus control, all other readings", "setting": "[5]; intravenous 50, 100 or 200 mg/kg, 6 or 18 h, other than 200 mg/kg at 6 h", "result": "no significant difference"},
      {"measurement": "in-vitro cytotoxicity (WST-1, absorbance at 450 nm)", "setting": "[6]", "result": "significant cytotoxicity"},
      {"measurement": "accumulation in major organs (tissue levels)", "setting": "[7]", "result": "did not appear to indicate accumulation"},
      {"measurement": "stability in human plasma", "setting": "[8]; 25°C (ambient)", "result": "stable"},
      {"measurement": "stability in human plasma", "setting": "[8]; 37°C", "result": "stable"}
    ]}
  ]
}
